# Source: PubChem BioAssay
# The source made the active and inactive calls.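 Rule for the calls, unless noted: active = Her2 level under about 52% in both replicate screens, with viability over 70% of control (limit read from the data); inconclusive = Her2 under the limit in one screen only, or viability under 70%; inactive = Her2 level above the set limit.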
# Tests used:
# [1] = Her2 expression decrease, cell viability multiplex – SKBR3 breast tumor cells, AlphaScreen, ATP viability, primary screen (AID 461); details: SKBR3 Her2 protein level, 18-24 h, measured here: SKBR3 viability, ATP luminescence, at 10 µM;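 for Her2 level: lower value means less Her2 protein in the cells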;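 for viability: percent of carrier control wells set as 100% viability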
# [2] = target: Receptor tyrosine-protein kinase erbB-2 (Homo sapiens) (UniProt P04626); experiment: as above; details: 18-24 h, at 10 µM, stronger effect = lower value
# Receptor tyrosine-protein kinase erbB-2 (Homo sapiens), sequence (P04626 whole entry, looked up): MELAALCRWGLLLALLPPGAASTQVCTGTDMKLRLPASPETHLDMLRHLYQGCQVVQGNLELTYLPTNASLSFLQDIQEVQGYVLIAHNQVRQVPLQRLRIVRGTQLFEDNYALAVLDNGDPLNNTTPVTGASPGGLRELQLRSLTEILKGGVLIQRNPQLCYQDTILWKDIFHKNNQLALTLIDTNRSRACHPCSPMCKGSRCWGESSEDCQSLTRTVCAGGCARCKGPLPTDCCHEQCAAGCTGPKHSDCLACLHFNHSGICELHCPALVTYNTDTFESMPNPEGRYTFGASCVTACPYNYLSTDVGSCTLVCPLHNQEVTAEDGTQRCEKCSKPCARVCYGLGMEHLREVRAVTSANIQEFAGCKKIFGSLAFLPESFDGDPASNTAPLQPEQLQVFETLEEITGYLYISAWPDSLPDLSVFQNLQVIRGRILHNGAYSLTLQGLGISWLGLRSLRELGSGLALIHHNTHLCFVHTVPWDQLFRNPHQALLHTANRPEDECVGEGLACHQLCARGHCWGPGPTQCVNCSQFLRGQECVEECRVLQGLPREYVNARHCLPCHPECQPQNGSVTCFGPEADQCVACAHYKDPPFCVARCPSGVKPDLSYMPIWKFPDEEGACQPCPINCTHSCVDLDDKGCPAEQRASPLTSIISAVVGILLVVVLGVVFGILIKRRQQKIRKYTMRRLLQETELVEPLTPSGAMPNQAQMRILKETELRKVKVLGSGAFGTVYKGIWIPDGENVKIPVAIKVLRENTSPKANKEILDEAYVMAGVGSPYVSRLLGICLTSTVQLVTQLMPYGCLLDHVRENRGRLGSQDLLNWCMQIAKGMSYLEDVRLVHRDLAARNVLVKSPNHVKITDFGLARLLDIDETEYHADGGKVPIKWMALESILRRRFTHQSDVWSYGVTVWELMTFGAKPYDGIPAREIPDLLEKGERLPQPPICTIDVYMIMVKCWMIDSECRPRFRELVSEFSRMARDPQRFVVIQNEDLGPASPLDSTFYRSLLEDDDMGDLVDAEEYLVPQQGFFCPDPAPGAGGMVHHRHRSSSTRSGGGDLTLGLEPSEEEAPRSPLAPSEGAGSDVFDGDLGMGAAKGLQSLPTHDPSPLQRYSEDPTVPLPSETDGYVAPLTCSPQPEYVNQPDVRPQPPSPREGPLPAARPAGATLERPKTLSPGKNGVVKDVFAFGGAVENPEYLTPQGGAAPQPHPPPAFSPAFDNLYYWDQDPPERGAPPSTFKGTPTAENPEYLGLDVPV
# [3] = reduced viability of SK-BR-3 breast cancer cells – cell-based, 24 h, human, pilot screen (AID 572;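 active = viability at or below 10% of carrier control in both of two separate runs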;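 note: compound exposure lasted between 18 and 24 h rather than exactly 24 h; 100% = carrier-treated control wells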); details: SK-BR-3 viability, CellTiter-Glo luminescence, at 10 µM, stronger effect = lower value
# [4] = HUVEC growth inhibition – cell-based, human, primary screen (AID 575;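 active = viability at or below 30% in both replicate assays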;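 note: 100% = median of untreated cell wells with 0.1% DMSO on each plate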); details: HUVEC proliferation, CellTiter-Glo luminescence, 72 h; at 10 µM; stronger effect = lower value
# Procedure, shortened: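 Timing: 72 h treatment at 37 °C; material: HUVEC primary cells; technique: CellTiter-Glo luminescence measuring cellular ATP; controls: vehicle and MePR control wells; measure: percent of median DMSO-control luminescence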
# [5] = H69AR cell proliferation blockers – human, duplicate replicates, primary screen (AID 580;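 active = viability at or under a set limit in both replicates, limit being median viability minus 3 SD, cut at about 48% in these data, passing the limit was not always enough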;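 note: 100% = mean luminescence of untreated wells and 0% = no signal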); details: H69AR lung tumor cells viability, ATP luminescence, 72 h; at 10 µM; stronger effect = lower value
# [6] = MRP1 drug-resistance reversers in H69AR cells – cell-based, doxorubicin co-treatment, pilot screen (AID 601;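 active = viability loss from added drug above about 55%, and viability with drug at most 40%, in both replicates, limit read from the data, passing the limit was not always enough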); details: CellTiter-Glo, 72 h, at 10 µM; for differential viability (reversal): stronger effect = higher value
# [7] = yeast transport mutant growth inhibition pilot in 384-well plates, post-Golgi transport modulator project (AID 636; in the data active = inhibition above about 31%); details: absorbance 615 nm, about 18 h, stronger effect = higher value
# [8] = growth suppression of yeast trafficking mutant, preliminary HTS, modulators of trafficking downstream of Golgi apparatus project, 1536-format plate, OD 615 nm (AID 637; in the data active = inhibition above about 30%); details: yeast transport mutant growth, absorbance 615 nm, 18 h; stronger effect = higher value
# [9] = H69AR cells + 2 uM doxorubicin, measured here: viability with 2 uM doxorubicin, stronger effect = lower value
# [10] = H69AR cells, compound alone cytotoxicity
Structure (SMILES),viability [1] [%],Her2 level [2],viability [3],viability [4],viability [5],differential viability (reversal) ([6]; H69AR cells + 2 uM doxorubicin),"viability [6, 9] [%]","viability [6, 10] [%]",inhibition [7],inhibition [8]
COc1ccc(CCNC(=O)C2CCN(C(=O)N(C)C)CC2)cc1OC,86.5,117% (inactive),86.5% (inactive),108% (inactive),92.8% (inactive),1.61% (inactive),91.2,92.8,-2.05% (inactive),-4.67% (inactive)
O=C(CSc1nc(-c2ccccc2)cs1)NC(=O)NCc1ccco1,86.5,77.5% (inactive),86.5% (inactive),58.4% (inactive),76.7% (inactive),-0.93% (inactive),77.6,76.7,-5.6% (inactive),2.06% (inactive)
Nc1ccc(-c2ccc(N)cc2C(F)(F)F)c(C(F)(F)F)c1,94,80% (inactive),94% (inactive),75.1% (inactive),68.6% (inactive),-13.7% (inactive),82.3,68.6,-0.65% (inactive),-0.66% (inactive)
O=C(COC(=O)c1ccccc1Oc1ccccc1)NC1CCS(=O)(=O)C1 (stereo not given),107,104% (inactive),107% (inactive),98.8% (inactive),90% (inactive),-8.6% (inactive),98.6,90,0.54% (inactive),-5.57% (inactive)
O=C(CN1CCC(n2nnc3cc(F)ccc32)CC1)Nc1ccc2c(c1)CCC2,93,104% (inactive),93% (inactive),79.5% (inactive),86.3% (inactive),-5.55% (inactive),91.8,86.3,-4.59% (inactive),-3.5% (inactive)
CSc1ccc(S(=O)(=O)Nc2cccc(F)c2)cc1,96,76% (inactive),96% (inactive),97.7% (inactive),97.3% (inactive),-0.325% (inactive),97.6,97.3,-5.26% (inactive),-5.33% (inactive)
Cc1ccc(NC(=O)C2CCCN2S(=O)(=O)c2cccc3cccnc23)cc1F (stereo not given),98,97.5% (inactive),98% (inactive),102% (inactive),93.7% (inactive),-6.31% (inactive),100,93.7,-4% (inactive),3.93% (inactive)
COCCn1nnnc1C(c1cc2cc(OC)ccc2[nH]c1=O)N1CCC(Cc2ccccc2)CC1 (stereo not given),124,80% (inactive),124% (inactive),65.4% (inactive),9.35% (active),-15.4% (inactive),24.8,9.35,-7.87% (inactive),-2.38% (inactive)
Cc1cc(C)nc(SCC(=O)Nc2ncc3c(n2)CCCC3=O)n1,98.5,93.5% (inactive),98.5% (inactive),99% (inactive),112% (inactive),12.5% (inactive),99.3,112,-1.17% (inactive),-4.13% (inactive)
O=S(c1ccsc1)c1ccsc1,116,87% (inactive),116% (inactive),104% (inactive),88.7% (inactive),-4.55% (inactive),93.2,88.7,1.6% (inactive),1.29% (inactive)
CCOC(=O)C1CCCN(C/C(O)=C(\C#N)c2nc(-c3ccc(Cl)cc3)cs2)C1 (stereo not given),78.5,101% (inactive),78.5% (inactive),71.8% (inactive),84.1% (inactive),-7.97% (inactive),92.1,84.1,-6.16% (inactive),-3.17% (inactive)
Cc1cc(C)nc(SCC(=O)Nc2ccc(S(=O)(=O)Nc3nccs3)cc2)n1,110,107% (inactive),110% (inactive),97.4% (inactive),95.7% (inactive),4.67% (inactive),91,95.7,-1.76% (inactive),5.9% (inactive)
O=C(Cn1cnc2c(cnn2-c2ccc(F)cc2)c1=O)N1CCCc2ccccc21,112,86.5% (inactive),112% (inactive),85.6% (inactive),94.4% (inactive),-7.36% (inactive),102,94.4,-4.67% (inactive),-2.79% (inactive)
COC(=O)C1CCN(C(=O)c2sc3nc(-c4ccc(F)cc4)cn3c2C)CC1,76.5,92% (inactive),76.5% (inactive),99.8% (inactive),100% (inactive),22.1% (inactive),77.9,100,-1.07% (inactive),0.81% (inactive)
CC(C)Cn1c(CN(Cc2ccccc2)Cc2ccccc2)nc2c1c(=O)n(C)c(=O)n2C,85.5,86.5% (inactive),85.5% (inactive),54.8% (inactive),90.1% (inactive),1.2% (inactive),88.9,90.1,-1.47% (inactive),3.93% (inactive)
Cc1nc2ccccn2c1P(=O)(N1CCCCC1)N1CCCCC1,92.5,112% (inactive),92.5% (inactive),117% (inactive),91% (inactive),1.72% (inactive),89.3,91,-2.93% (inactive),0% (inactive)

Structure (SMILES),viability [1] [%],Her2 level [2],viability [3],viability [4],viability [5],differential viability (reversal) ([6]; H69AR cells + 2 uM doxorubicin),"viability [6, 9] [%]","viability [6, 10] [%]",inhibition [7],inhibition [8]
O=C(O)CC1SC(=Nc2cccc(C(F)(F)F)c2)NC1=O (stereo not given),111,94.5% (inactive),111% (inactive),104% (inactive),103% (inactive),9.34% (inactive),93.2,103,-1.45% (inactive),1.29% (inactive)
CC(C)(C)c1ccccc1NC(=O)c1cccnc1,91.5,93.5% (inactive),91.5% (inactive),88.7% (inactive),96.6% (inactive),7.78% (inactive),88.8,96.6,-4.67% (inactive),0.32% (inactive)
COC(=O)c1cc(O)c(OCc2ccccc2)c(O)c1,88,98% (inactive),88% (inactive),114% (inactive),94.3% (inactive),18% (inactive),76.3,94.3,2.63% (inactive),-7.09% (inactive)
CCC(=O)N1CCN=C1SCc1ccc(Cl)cc1,90,93.5% (inactive),90% (inactive),77.3% (inactive),95.1% (inactive),10.8% (inactive),84.3,95.1,1.04% (inactive),31.5% (active)
COC(=O)c1cccc(NC(=O)NC2CCCN2S(=O)(=O)c2ccc(Cl)cc2)c1 (stereo not given),83,75.5% (inactive),83% (inactive),82.6% (inactive),94.1% (inactive),11.4% (inactive),82.7,94.1,-4.53% (inactive),-7.05% (inactive)
Cc1nn(Cc2ccc(C(=O)NC3CCCCC3)o2)c(C)c1Br,94.5,90% (inactive),94.5% (inactive),86.9% (inactive),92.9% (inactive),-5.8% (inactive),98.7,92.9,-3.29% (inactive),-5.17% (inactive)
c1ccc(-n2ncc3c(N4CCCCC4)ncnc32)cc1,105,90.5% (inactive),105% (inactive),59.4% (inactive),70% (inactive),4.94% (inactive),65.1,70,-3.6% (inactive),-4.17% (inactive)
CN(C)CCCNC(=O)c1ccc(CN(c2ccccc2)S(C)(=O)=O)cc1,97.5,96% (inactive),97.5% (inactive),86.4% (inactive),92.1% (inactive),3.06% (inactive),89,92.1,0.91% (inactive),-7.87% (inactive)
COc1ccccc1OCCCCNCCO,95.5,116% (inactive),95.5% (inactive),92% (inactive),101% (inactive),12.6% (inactive),88.7,101,-1.56% (inactive),-7.83% (inactive)
CCC1C(=O)n2nc(-c3ccccc3)cc2N=C1C (stereo not given),106,66.5% (inactive),106% (inactive),86.9% (inactive),99% (inactive),8.73% (inactive),90.2,99,-0.39% (inactive),-3.17% (inactive)
CCC(C)OC(=O)n1ccc(C(=O)Nc2nccs2)n1 (stereo not given),106,84% (inactive),106% (inactive),91.4% (inactive),91.4% (inactive),-4.24% (inactive),95.6,91.4,0.53% (inactive),-4.19% (inactive)
COCCOC(=O)c1c(C)oc2ccc(NS(=O)(=O)c3ccc(F)cc3)cc12,85.5,90.5% (inactive),85.5% (inactive),93% (inactive),90.5% (inactive),-4.71% (inactive),95.2,90.5,-2.43% (inactive),2.7% (inactive)
CCOC(=O)c1sc(C)c2c1NC(C)(c1cccs1)NC2=O (stereo not given),105,96.5% (inactive),105% (inactive),83.6% (inactive),82.5% (inactive),-8.16% (inactive),90.6,82.5,-1.73% (inactive),-6.94% (inactive)
COc1ccc(-c2cc(C(F)(F)F)nc(N3CCN(c4ccc(F)cc4)CC3)n2)cc1OC,78.5,88% (inactive),78.5% (inactive),71.7% (inactive),85.5% (inactive),6.42% (inactive),79.1,85.5,-2.97% (inactive),13.9% (inactive)
CC(C)[C@H](NC(=O)OC(C)(C)C)c1nnc(SCc2cccc(F)c2)o1,90,120% (inactive),90% (inactive),107% (inactive),96.4% (inactive),-1.12% (inactive),97.5,96.4,0.13% (inactive),0% (inactive)
CCN(Cc1cc2cc(OC)ccc2[nH]c1=O)C(=O)c1ccncc1,89,100% (inactive),89% (inactive),97.8% (inactive),99.5% (inactive),-3.88% (inactive),103,99.5,-2.13% (inactive),9.05% (inactive)
